Beta2AR agonist: beta2AR agonists driving receptor internalization, primary screen, cell-based, FAP fluorogen, flow cytometry; Beta-2 adrenergic receptor (Homo sapiens), P07550; Am2.2-beta2AR cells; response, % (test concentration not listed); 0.43% of 340,000 active; AID 504454, 2011;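 active = response above a set limit, near 3 SD of response in nonfluorescent compounds, cut at about 42% in these data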
GRK2 inh: compounds blocking aptamer binding on GRK2 – biochemical, human GRK2, bead flow cytometry, HTS, primary screen. Beta-adrenergic receptor kinase 1 (Homo sapiens), P25098. FAM-aptamer displacement from GRK2. inhibition of aptamer binding, % at 10 µM. 0.59% of 330,000 active. AID 488847, 2010;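 active = inhibition of aptamer binding above 40%, roughly 3 SD of noise, on plates passing a quality check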;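 also: median bead fluorescence of bound FAM aptamer so fluorescent compounds give negative values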
Target sequence (P25098 whole entry, looked up): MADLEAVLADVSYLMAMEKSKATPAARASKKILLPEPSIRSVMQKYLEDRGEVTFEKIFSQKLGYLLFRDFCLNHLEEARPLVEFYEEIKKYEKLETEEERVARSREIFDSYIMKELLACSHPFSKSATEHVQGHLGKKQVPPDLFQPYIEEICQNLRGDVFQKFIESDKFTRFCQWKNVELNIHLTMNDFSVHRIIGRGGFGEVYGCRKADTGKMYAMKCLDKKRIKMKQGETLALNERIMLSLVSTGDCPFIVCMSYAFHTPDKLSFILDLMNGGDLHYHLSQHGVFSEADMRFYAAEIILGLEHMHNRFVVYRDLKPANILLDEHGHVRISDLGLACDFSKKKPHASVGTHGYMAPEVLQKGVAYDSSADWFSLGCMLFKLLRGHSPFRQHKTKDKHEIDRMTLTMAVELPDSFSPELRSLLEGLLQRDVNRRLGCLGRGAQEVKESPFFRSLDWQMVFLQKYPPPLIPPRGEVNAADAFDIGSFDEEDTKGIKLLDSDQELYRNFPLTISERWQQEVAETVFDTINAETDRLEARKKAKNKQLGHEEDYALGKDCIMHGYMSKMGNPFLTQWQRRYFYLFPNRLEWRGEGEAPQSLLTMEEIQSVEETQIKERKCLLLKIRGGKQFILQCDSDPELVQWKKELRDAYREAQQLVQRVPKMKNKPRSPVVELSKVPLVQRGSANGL
NTR1 agonist: agonists of human NTR1, primary screen, imaging, U2OS cells, beta-arrestin-GFP, high content; NTR1-U2OS beta-arrestin-GFP spot imaging, agonist mode; activation, % at 20 µM; 0.17% of 330,000 active; AID 493036, 2011;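 active = activation at or above 40% of the spot to cytoplasm intensity ratio, with at least 20 cells analyzed; inconclusive = wells under 20 cells, flagged as cytotoxic or low count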;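 also: 0% = DMSO without peptide and 100% = 100 nM NTR1 peptide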
H9c2 TAG inh: inhibitors of triacylglycerol accumulation, primary screen, cell-based, uHTS, fluorescence, H9c2. H9c2 cells, Nile Red lipid (TAG) fluorescence; cells loaded with 200 µM oleic acid. inhibition, % at 12.5 µM. 0.66% of 230,000 active;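 active = pattern-corrected inhibition of lipid staining of at least 50% with the nuclear-stain viability signal not falling by more than 50%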;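 also: 0% = DMSO wells and 100% = triacsin C control wells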
Arr AP2 block: inhibitors of beta-arrestin/AP2 binding, primary screen, biochemical, GPCR trafficking, flow cytometry. AID 504490, 2011. 0.31% of 340,000 active. FITC-arrestin peptide / GST-AP2 beads; AP2 beta2 appendage carries R879A mutation. inhibition, % at 10 µM;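 active = inhibition above a set limit, near 3 SD of compounds lacking own fluorescence, cut at about 54% in these data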;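 also: plate controls were DMSO wells for no effect and 5 µM unlabelled arrestin peptide for full effect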
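Measured by: flow cytometry, FL1 (488/535 nm); Material: AP2 appendage R879A on GSH beads; Evaluation: percent response; Timing: pre-incubation 12 min, peptide binding 1 h, room temperature; Also added: 50 nM FITC-arrestin peptide; Medium: PBS with 0.05% Tween 20 and 0.1% BSA.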
Lipid droplet: inhibitors of hepatocyte lipid droplet formation, primary screen, imaging, high-throughput imaging, BODIPY stain; AML12 mouse hepatocytes, oleate lipid droplets; inhibition, % at 6.5 µM; 0.4% of 240,000 active;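 active = lipid droplet intensity inhibited by at least 50%, with more than 500 cells counted; inconclusive = wells with under 300 cells, treated as cytotoxic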
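Test system: AML12 mouse liver cells; schedule: overnight exposure; technique: high-content imaging of BODIPY-stained droplets and DAPI nuclei; read-out: % inhibition of corrected integrated BODIPY droplet signal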
H9c2 TAG conf: triacylglycerol accumulation inhibitors, retest, confirmation, cell-based, single concentration, Nile Red fluorescence, H9c2; H9c2 lipid accumulation; cells loaded with 200 µM oleic acid; 71% of 990 active; inhibition, % at 12.5 µM; shares compounds with H9c2 TAG inh; AID 651629, 2012;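 active = mean inhibition across replicates of 40% or more; inactive = mean inhibition below 40%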;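 also: plate controls were DMSO only wells for no effect and Triacsin C treated wells for full effect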
An asterisk follows results filed as active; ? = inconclusive; . = no result given. This is a sample that favours compounds with a hit; in the whole collection about 2% have one here.

SMILES | Beta2AR agonist | GRK2 inh | NTR1 agonist | H9c2 TAG inh | Arr AP2 block | Lipid droplet | H9c2 TAG conf
O=C1[C@H](c2ccccc2)[C@@H](c2ccccc2)N1c1ccncc1 | -4.7 | 0.0 | 1.2 | -22.2 | -22.9 | . | .
COC(=O)[C@]1(C)N[C@H](c2ccc(-c3ccc(Cl)c(Cl)c3)c(OC)c2)[C@@H]2C(=O)N(C)C(=O)[C@@H]21 | 7.8 | 3.0 | 12.6 | 51.2* | 3.2 | . | 35.5
COC(=O)[C@]1(Cc2ccccc2)N[C@H](c2ccc(-c3ccc(OC)cc3)cc2)[C@@H]2C(=O)N(C)C(=O)[C@@H]21 | -6.8 | 0.0 | -0.5 | 10.3 | 3.6 | . | .
CCC(C)(C)NC(=O)C(c1ccc(OC)cc1)N(Cc1ccco1)C(=O)CCC(=O)Nc1cc(C)on1 (configuration not stated) | -0.8 | 0.0 | 0.3 | 69.8* | -9.0 | -6.2 | 56.8*
CCN1CCN(c2ncc3c(n2)CC(c2cc(OC)c(OC)c(OC)c2)CC3=O)CC1 (configuration not stated) | -2.1 | 1.0 | . | 60.2* | -7.2 | -0.1 | 81.6*
Cc1ccc(C)c(Nc2nc3ccc(C)cc3n3cnnc23)c1 | -3.4 | 0.0 | 5.4 | . | 12.1 | -0.1 | .
CS(=O)(=O)c1ccc(C(=O)OC2CCOC2=O)cc1[N+](=O)[O-] (configuration not stated) | 9.4 | 4.0 | 1.1 | . | -1.0 | 2.6 | .
COc1cc2c3nnc(-c4ccc(F)cc4)c-3cn(Cc3ccccc3F)c2cc1OC | -84.7 | . | . | -249.0 | -306.1 | -8.9 | .
CC(C)(C)OC(=O)N1CCC(CC2CC(c3ccc(Cl)cc3)=NO2)(C(=O)NCC2CCCCC2)CC1 (configuration not stated) | 0.9 | 0.0 | -1.2 | 66.6* | 6.2 | -0.2 | 18.4
CCC(C)(C)NC(=O)C(c1ccc(C)cc1)N(Cc1ccco1)C(=O)CCC(=O)Nc1nccs1 (configuration not stated) | 11.0 | 1.0 | 1.3 | 66.0* | 18.7 | 9.2 | 65.0*
O=C(Nc1ccccc1)c1nc[nH]c1C(=O)NCCN(CCNC(=O)c1[nH]cnc1C(=O)Nc1ccccc1)CCNC(=O)c1[nH]cnc1C(=O)Nc1ccccc1 | -1.0 | 0.0 | 6.9 | 115.6 | 4.1 | . | .
COc1ccc(-n2nc(C(=O)Nc3ccc(OC)c(OC)c3)c3c4ccccc4n(C)c3c2=O)cc1 | 15.2 | 0.0 | 2.7 | 81.8* | -6.4 | -2.4 | 29.0
c1cc(C2CCCCC2)ccc1Oc1nc(N2CCOCC2)nc(N2CCOCC2)n1 | 3.9 | 0.0 | 9.7 | 80.3* | 1.9 | . | 52.1*
O=C(Nc1ccc(N2CCOCC2)c(Cl)c1)c1cc(F)c(F)cc1Cl | 7.3 | 1.0 | 2.6 | -19.3 | 8.6 | 1.0 | .
CC1=NN(c2ccccc2)C(=O)C1/C=C1/NC(=S)NC1=O (configuration not stated) | -3.0 | 0.0 | 0.6 | -2.7 | 11.2 | 1.1 | .
COc1ccc(-c2sc3cc4c(cc3c2C#Cc2ccc(N)cc2)OCO4)cc1 | 9.3 | 2.0 | 3.9 | 55.4* | 20.4 | . | 58.5*
COc1ncnc2c1ncn2CCCNCc1ccc2c(c1)OCO2 | . | . | . | -4.1 | . | . | .
COCCn1c(=O)[nH]c2cc(C(=O)N3CCN(Cc4ccc5c(c4)OCO5)CC3)ccc2c1=O | 3.9 | . | . | 3.2 | 1.7 | . | .
COc1ccc(S(=O)(=O)N2c3cc(Cl)ccc3Oc3nc4ccccc4nc32)cc1 | 29.9 | 0.0 | -0.2 | 52.0* | 6.5 | ? | 28.5
CCCCN(C(=O)CSc1nnc(-c2ccc(OC)cc2)n1C(C)C)c1c(N)n(Cc2ccccc2)c(=O)[nH]c1=O | -9.4 | 0.0 | -0.8 | -11.8 | -14.4 | 3.5 | .
C[C@H]1CN([C@@H](C)CO)C(=O)c2cc(NC(=O)Nc3cccc4ccccc34)ccc2O[C@@H]1CN(C)Cc1ccc(-c2ccccc2)cc1 | 5.3 | 0.0 | -0.1 | 71.6* | -9.1 | . | 70.5*
COc1cccc(C2c3cc4c(cc3OC(NNC(N)=O)C2C)OCO4)c1O (configuration not stated) | -91.4 | . | . | 61.6* | 34.3 | . | 51.9*
CC1(C(=O)N2CCC(CC3CC(c4ccc(Cl)cc4)=NO3)(C(=O)NCC3CCCCC3)CC2)CC1 (configuration not stated) | -4.9 | 0.0 | -0.5 | 13.4 | 1.7 | -11.3 | .
CCN(CC)CCNC(=O)C12CC3CC(CC(C3)C1)C2 | 3.7 | 7.0 | -0.2 | 6.8 | 10.8 | 12.2 | .
COc1ccc(-c2cc(NC=O)c3ncc(-c4ccc(OC)c(OC)c4)n3c2)cc1 | . | . | . | 55.6* | . | . | 65.5*
SMILES | Beta2AR agonist | GRK2 inh | NTR1 agonist | H9c2 TAG inh | Arr AP2 block | Lipid droplet | H9c2 TAG conf
COc1ccc(NC(=O)CCS(=O)(=O)c2ccccc2)c(OC)c1 | 2.6 | 2.0 | -0.9 | . | -4.1 | 15.1 | .
C=C(C(=O)c1ccccc1)C(NC(C)(C)C)c1ccccc1 (configuration not stated) | 28.9 | . | . | 49.5 | 7.3 | . | .
COc1cc(-c2cnc3c(NC=O)cc(-c4cccnc4)cn23)cc(OC)c1OC | . | . | . | 53.5* | . | . | 46.0*
COc1ccc(-c2cc3nc(-c4ccccc4)cc(N4CCN(C(=O)c5ccccc5)CC4)n3n2)cc1 | . | . | . | 52.3* | . | . | 41.7*
COc1ccc(C2c3cc4c(cc3OC(N3CCOCC3)C2C)OCO4)c(OC)c1 (configuration not stated) | 7.4 | . | . | 55.3* | 6.3 | . | 74.7*
CSc1ccc(CCNC(=O)CN2C(=O)c3cccnc3Oc3ccc(C)cc32)cc1 | 1.4 | 7.0 | 0.0 | . | 28.2 | -19.8 | .
O=C(COC(=O)c1ccc2c(c1)OCO2)NCc1ccc2c(c1)OCO2 | -2.0 | 3.0 | -2.8 | . | -5.9 | 8.1 | .
c1ccc(N=NC2=NN(c3ccccc3)CS2)cc1 | . | . | . | 95.6* | . | . | 112.8*
O=C(O)CCS(=O)(=O)c1nc(-c2cccs2)cc(C(F)(F)F)n1 | -7.7 | 0.0 | 3.8 | . | 22.5 | -1.1 | .
COc1ccc(NC(=O)Nc2ccc3c(c2)C(=O)N([C@H](C)CO)C[C@H](C)[C@@H](CN(C)C(=O)Nc2c(C)noc2C)O3)cc1 | 1.6 | 10.0 | -1.3 | 2.4 | -6.7 | . | .
Cc1nc(C(=O)Nc2ccccc2)sc1C1(C)CC(c2cccnc2)=NO1 (configuration not stated) | -4.6 | . | -5.1 | . | 2.3 | 12.9 | .
CC(C)C(C)(C#N)NC(=O)CSc1nc2scc(-c3ccco3)c2c(=O)n1-c1ccccc1 (configuration not stated) | -7.2 | 0.0 | -1.8 | 70.4* | 15.2 | . | 44.4*
COc1ccc(NC(=O)c2nc(C)c(C3(C)CC(c4ccccc4)=NO3)s2)cc1 (configuration not stated) | -4.5 | 1.0 | -3.7 | 76.5* | 0.8 | -12.2 | 93.6*
Cc1ccc2cc3cc(C(=O)NCCCN4CCCCCC4)oc3nc2c1 | -0.5 | 0.0 | -0.1 | 51.1* | 7.1 | 12.9 | 29.4
CCN1C(=O)[C@H]2[C@@H](c3ccc(-c4cccc(Cl)c4)cc3)N[C@@](Cc3ccccc3)(C(=O)OC)[C@H]2C1=O | 5.6 | 2.0 | 1.3 | 51.5* | -1.1 | . | 60.3*

From PubChem
